Experimental data pooled from the literature.
Each line is one published result; the experiments were not run side by side.
Target: D(2) dopamine receptor (DRD2, Homo sapiens, UniProt P14416)
Concentration: 10 µM

Cc1c(Cl)cccc1-c1ccc(CNCC(O)c2ccccc2)o1 (centres unmarked) — inhibition (enzyme activity, inhibitor): 46.8%
O=C(c1ccc(F)cc1)N1CC(COc2ccc(Br)cc2)(C(=O)O)C1 — inhibition (cell-free assay): -29.4%
Cc1ccccc1N1CCN(CC(O)COc2ccc(C(=O)c3ccccc3)cc2)CC1 (centres unmarked) — inhibition (enzyme activity, inhibitor): 49.2%
O=C(CN1CCO[C@@H](COc2cccnc2)C1)N1CCc2ccccc21 — inhibition (ligand displacement, radioligand): 5.5%
CN(C)c1ncnc(-c2ccc3nc(Nc4cc(CN5CCN(C(=O)CC(F)(F)F)CC5)ccn4)[nH]c3c2)c1Cl — inhibition (ligand displacement): 10.6%
O=C(CN1CCO[C@H](COc2cccc(Cl)c2)C1)N1CCc2ccccc21 — inhibition (ligand displacement, radioligand): 15.1%
COc1cccc(N2CCN(C3CC(=O)N(c4cccc(OC)c4)C3=O)CC2)c1 (centres unmarked) — inhibition (enzyme activity, inhibitor): 8.6%
NS(=O)(=O)c1cc(NC(=O)Cc2ccccc2)ccc1Oc1cccc(Cl)c1 — inhibition (ligand displacement): -7.81%
COc1ccc(CCN2C(=O)CC(N3CCN(c4ccc(Cl)cc4)CC3)C2=O)cc1OC (centres unmarked) — inhibition (enzyme activity, inhibitor): 11.9%
COc1ccc2c(c1)C(=O)N(CCN1CCN(c3ccccc3OC)CC1)C2 — inhibition (ligand displacement, radioligand): 66.6%
N#Cc1cc(Cn2c(N3CCCC3)nc3ccccc32)ccc1F — inhibition (ligand displacement): -11.5%
Cc1ncccc1OC[C@@H]1CN(CCN2CCc3ccccc32)CCO1 — inhibition (ligand displacement, radioligand): 15.2%
COc1ccccc1N1CCN(CCCCN2C(=O)C3CCCCN3C2=O)CC1 (centres unmarked) — inhibition (enzyme activity, inhibitor): 72.6%
c1cncc(OC[C@H]2CN(CCN3CCc4ccccc43)CCO2)c1 — inhibition (ligand displacement, radioligand): 36.3%
C[C@@H](c1cccc(C#N)c1)n1cc(Cl)cc(C(N)=O)c1=N — inhibition (ligand displacement): -3.06%
Clc1cccc(OC[C@@H]2CN(CCN3CCc4ccccc43)CCO2)c1 — inhibition (ligand displacement, radioligand): 62.7%
O=C1NC(c2ccccn2)Sc2ccccc21 (centres unmarked) — inhibition (ligand displacement): -3.91%
CCN(CC)c1ccc(C2Nc3ccc(C(=O)c4ccccc4)cc3NC3=C2C(=O)CC(C)(C)C3)cc1 (centres unmarked) — inhibition (ligand displacement, radioligand): 99%
CN(C)CC#Cc1ccc(OCCCc2sc(N3CCc4cccc(C(=O)Nc5nc6ccccc6s5)c4C3)nc2C(=O)O)c(F)c1 — inhibition (ligand displacement): 31.5%
Cc1ccccc1OCC(O)CN1CCN(CC(O)COc2ccccc2C)CC1 (centres unmarked) — inhibition (enzyme activity, inhibitor): 19.5%
